{"source": "ChEMBL document CHEMBL1132377", "about": "(J Med Chem, 1999)", "key": {"L929": {"tested_on": "L929", "assay": "Cytotoxicity against mouse L-929 fibroblast cell line, by means of standard proliferation assay", "type": "functional, cell-based"}, "[1]": {"target": "T1, Peptidyl-prolyl cis-trans isomerase FKBP1A (Homo sapiens, UniProt P62942)", "T1 sequence (P62942 whole entry)": "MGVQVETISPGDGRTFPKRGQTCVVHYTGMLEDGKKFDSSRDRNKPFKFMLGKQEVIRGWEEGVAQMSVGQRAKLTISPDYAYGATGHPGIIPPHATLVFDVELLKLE", "assay": "Compound was evaluated for its inhibitory effect on human FK506 binding protein 12 by means of protease-coupled PPIase assay", "in_short": "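Recombinant hFKBP12 (14 nM) preincubated ≥5 min with effectors (0.01–200 μM, diluted from DMSO stocks, organic solvent usually below 0.1% v/v) in 35 mM HEPES pH 7.8. Reaction started with Suc-Ala-Phe-Pro-Phe-pNA (24.0 μM); α-chymotrypsin (410 μg/mL) as isomer-specific protease; 4-nitroaniline release read at 390 nm, 10 °C. First-order k_enz derived; IC50 from concentration dependence; mean ± SD of three determinations.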"}, "K562": {"tested_on": "K562", "assay": "Cytotoxicity against […] leukemic cell line, by means of standard proliferation assay", "type": "functional, cell-based", "conditions": "Homo sapiens"}, "Rattus norvegicus [2]": {"tested_on": "Rattus norvegicus", "assay": "Weight difference between EDL muscles of axotomized left hind limbs and corresponding right controls 8 weeks (dose=30 mg/kg)", "type": "functional, Muscle tissue", "in_short": "(§1)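 Female HAN:Wist rats (4 months old) underwent left sciatic neurotomy with 30 mg/kg given locally at the lesion. EDL muscles were taken at 8 or 10 weeks and weighed relative to protein concentration. The % weight difference, lesioned left versus intact right limb, was expressed relative to placebo controls. Values are mean ± SD of n animals.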"}, "Rattus norvegicus [3]": {"tested_on": "Rattus norvegicus", "assay": "Weight difference between EDL muscles of axotomized left hind limbs and corresponding right controls 10 weeks (dose=30 mg/kg)", "type": "functional, Muscle tissue", "in_short": "as §1"}, "Rattus norvegicus [4]": {"tested_on": "Rattus norvegicus", "assay": "Effect on Axonal Regeneration following sciatic nerve neurotomy at a dose of 30 mg/kg after 10 weeks", "type": "functional", "in_short": "(§2)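 Left sciatic nerve cut (neurotomy) in 4-month-old female HAN:Wist rats under intramuscular Rompun/Ketavet anaesthesia. A single 30 mg/kg dose was applied at the lesion site. Walking behaviour was scored up to 8 or 10 weeks after surgery. Values are % increase in rate of functional recovery versus placebo-treated rats, given as mean ± SD of n animals.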"}, "Rattus norvegicus [5]": {"tested_on": "Rattus norvegicus", "assay": "Effect on Axonal Regeneration following sciatic nerve neurotomy at a dose of 30 mg/kg after 8 weeks", "type": "functional", "in_short": "as §2"}, "Rattus norvegicus [6]": {"tested_on": "Rattus norvegicus", "assay": "Weight difference between EDL muscles of axotomized left hind limbs and corresponding right controls 10 weeks (dose=1 mg/kg)", "type": "functional, Muscle tissue", "in_short": "(§3)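 Sciatic nerve of left hind leg lesioned (neurotomy) in 4-month-old female HAN:Wist rats under intramuscular Rompun (16 mg/kg)/Ketavet (125 mg/kg) anesthesia. Functional recovery scored from walking behavior. EDL muscle weights of the lesioned left limb and the unlesioned right limb compared, with weights related to protein concentration. Weight differences expressed as percentages relative to placebo; mean ± SD of n animals.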"}, "Rattus norvegicus [7]": {"tested_on": "Rattus norvegicus", "assay": "Effect on Axonal Regeneration following sciatic nerve neurotomy at a dose of 1 mg/kg after 10 weeks", "type": "functional", "in_short": "as §3"}, "[8]": {"assay": "Inhibition constant(Ki) for inhibition of PPIase activity of Escherichia coli FK506 binding protein 26 (Conc=1 uM) of FKBPs family", "in_short": "(§4)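 Protease-coupled PPIase assay with α-chymotrypsin 410 μg/mL and Suc-Ala-Phe-Pro-Phe-pNA 24.0 μM. Enzyme was preincubated at least 5 min with inhibitor (0.01–200 μM) in 35 mM HEPES pH 7.8, DMSO usually below 0.1%. 4-Nitroaniline release was read at 390 nm, 10 °C, and first-order k_enz derived. Ki came from nonlinear competitive-inhibition fit; mean ± SD of three.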"}, "[9]": {"assay": "Inhibition constant(Ki) for inhibition of PPIase activity of human Cyclophilin 18 (Conc=2 nM)", "in_short": "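hCyp18 was expressed recombinantly in E. coli and assayed for PPIase activity with α-chymotrypsin 410 μg/mL and Suc-Ala-Phe-Pro-Phe-pNA 24.0 μM. It was preincubated at least 5 min with 0.01–200 μM inhibitor in 35 mM HEPES pH 7.8. 4-Nitroaniline was monitored at 390 nm, 10 °C, and constants were obtained by competitive nonlinear fit.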"}, "[10]": {"assay": "Inhibition constant(Ki) for inhibition of PPIase activity of Escherichia coli SlyD (Conc=2 uM) of FKBPs family", "in_short": "(§5)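 PPIase assay coupled to trypsin 210 μg/mL, using Suc-Ala-Phe-Pro-Arg-pNA 34.0 μM (SlyD) or Ac-Ala-Ala-Ser(P)-Pro-Arg-pNA 26.0 μM (hPin1). Enzyme was preincubated at least 5 min with inhibitor (0.01–200 μM) in 35 mM HEPES pH 7.8. Absorbance at 390 nm was followed at 10 °C, and first-order catalytic rate constants were fitted to a competitive model.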"}, "[11]": {"assay": "Inhibition constant(Ki) for inhibition of PPIase activity of Escherichia coli parvulin (Conc=6 nM) of Parvulins sfamily"}, "[12]": {"target": "Peptidyl-prolyl cis-trans isomerase NIMA-interacting 1 (Homo sapiens, UniProt Q13526)", "sequence (Q13526 whole entry)": "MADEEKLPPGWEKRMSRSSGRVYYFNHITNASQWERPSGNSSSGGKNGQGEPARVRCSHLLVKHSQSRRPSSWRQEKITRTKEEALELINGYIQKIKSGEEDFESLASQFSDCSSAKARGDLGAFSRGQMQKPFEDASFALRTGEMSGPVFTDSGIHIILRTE", "assay": "Inhibition constant(Ki) for inhibition of PPIase activity of human Peptidyl-prolyl cis-trans isomerase NIMA-interacting 1 (Conc=4 nM) of Parvulins family", "in_short": "as §5"}, "[13]": {"target": "T1, Peptidyl-prolyl cis-trans isomerase FKBP1A", "assay": "Inhibition constant(Ki) for inhibition of PPIase activity of human FK506 binding protein 12 (Conc=14 nM) of FKBPs family", "in_short": "as §4"}, "[14]": {"assay": "Inhibition constant(Ki) for inhibition of PPIase activity of Escherichia coli trigger factor (Conc=12 nM) of FKBPs family", "in_short": "as §4"}}, "data": [{"smiles": "C[C@@H]1C[C@@H]([C@H](O)CC2CC(=O)N(Cc3ccccc3)C(=O)C2)C(=O)[C@@H](C)C1", "values": [{"measurement": "IC50", "setting": "L929", "result": 135, "unit": "µg/mL"}, {"measurement": "IC50", "setting": "[1]", "result": 117, "unit": "µM"}, {"measurement": "IC50", "setting": "K562", "result": 81.6, "unit": "µg/mL"}]}, {"smiles": "CCOC(=O)CN1C(=O)CC(C[C@@H](O)[C@@H]2C[C@@H](C)C[C@H](C)C2=O)CC1=O", "values": [{"measurement": "IC50", "setting": "L929", "result": 76.7, "unit": "µg/mL"}, {"measurement": "Weight difference", "setting": "Rattus norvegicus [2]", "result": 20, "unit": "%"}, {"measurement": "Weight difference", "setting": "Rattus norvegicus [3]", "result": 13, "unit": "%"}, {"measurement": "Walking behaviour", "setting": "Rattus norvegicus [4]", "result": 14, "unit": "%"}, {"measurement": "Walking behaviour", "setting": "Rattus norvegicus [5]", "result": 46, "unit": "%"}, {"measurement": "IC50", "setting": "[1]", "result": 4.4, "unit": "µM"}, {"measurement": "IC50", "setting": "K562", "result": 64.9, "unit": "µg/mL"}]}, {"smiles": "C=CC[C@@H]1/C=C(\\C)C[C@H](C)C[C@H](OC)[C@H]2O[C@@](O)(C(=O)C(=O)N3CCCC[C@H]3C(=O)O[C@H](/C(C)=C/[C@@H]3CC[C@@H](O)[C@H](OC)C3)[C@H](C)[C@@H](O)CC1=O)[C@H](C)C[C@@H]2OC", "note": "[TACROLIMUS ANHYDROUS]", "values": [{"measurement": "Weight difference", "setting": "Rattus norvegicus [6]", "result": 18, "unit": "%"}, {"measurement": "Walking behaviour", "setting": "Rattus norvegicus [7]", "result": 100, "unit": "%"}]}, {"smiles": "C[C@@H]1C[C@@H]([C@H](O)CC2CC(=O)N(C)C(=O)C2)C(=O)[C@@H](C)C1", "values": [{"measurement": "IC50", "setting": "L929", "result": "> 200", "unit": "µg/mL"}, {"measurement": "IC50", "setting": "[1]", "result": 124, "unit": "µM"}, {"measurement": "IC50", "setting": "K562", "result": 133, "unit": "µg/mL"}]}, {"smiles": "C[C@@H]1C[C@@H]([C@H](O)CC2CC(=O)NC(=O)C2)/C(=N\\O)[C@@H](C)C1", "values": [{"measurement": "IC50", "setting": "L929", "result": 86.9, "unit": "µg/mL"}, {"measurement": "IC50", "setting": "[1]", "result": 177, "unit": "µM"}, {"measurement": "IC50", "setting": "K562", "result": 116, "unit": "µg/mL"}]}, {"smiles": "CCOC(=O)CCCN1C(=O)CC(C[C@@H](O)[C@@H]2C[C@@H](C)C[C@H](C)C2=O)CC1=O", "values": [{"measurement": "IC50", "setting": "L929", "result": 145, "unit": "µg/mL"}, {"measurement": "IC50", "setting": "[1]", "result": 22.3, "unit": "µM"}, {"measurement": "IC50", "setting": "K562", "result": 109, "unit": "µg/mL"}]}, {"smiles": "CC(=O)O[C@H](CC1CC(=O)NC(=O)C1)[C@@H]1C[C@@H](C)C[C@H](C)C1=O", "values": [{"measurement": "IC50", "setting": "L929", "result": 9.3, "unit": "µg/mL"}, {"measurement": "IC50", "setting": "[1]", "result": "> 200", "unit": "µM"}, {"measurement": "IC50", "setting": "K562", "result": 1.1, "unit": "µg/mL"}]}, {"smiles": "C[C@@H]1C[C@@H]([C@H](O)CC2CC(=O)NC(=O)C2)C(=O)[C@@H](C)C1", "note": "[CYCLOHEXIMIDE]", "values": [{"measurement": "IC50", "setting": "L929", "result": "< 0.39", "unit": "µg/mL"}, {"measurement": "Ki", "setting": "[8]", "result": 10.3, "unit": "µM"}, {"measurement": "Ki", "setting": "[9]", "result": "> 200", "unit": "µM"}, {"measurement": "Ki", "setting": "[10]", "result": "> 200", "unit": "µM"}, {"measurement": "Ki", "setting": "[11]", "result": 187, "unit": "µM"}, {"measurement": "Ki", "setting": "[12]", "result": "> 200", "unit": "µM"}, {"measurement": "Ki", "setting": "[13]", "result": 3.4, "unit": "µM"}, {"measurement": "IC50", "setting": "[1]", "result": 3.6, "unit": "µM"}, {"measurement": "Ki", "setting": "[14]", "result": "> 200", "unit": "µM"}, {"measurement": "IC50", "setting": "K562", "result": "< 0.39", "unit": "µg/mL"}]}, {"smiles": "C[C@@H]1C[C@@H]([C@H](O)CC2CC(=O)N(Cc3ccc(C#N)cc3)C(=O)C2)C(=O)[C@@H](C)C1", "values": [{"measurement": "IC50", "setting": "L929", "result": 1.4, "unit": "µg/mL"}, {"measurement": "IC50", "setting": "[1]", "result": 68.2, "unit": "µM"}, {"measurement": "IC50", "setting": "K562", "result": 0.8, "unit": "µg/mL"}]}, {"smiles": "C[C@@H]1C[C@@H]([C@H](O)CC2CC(=O)N(CC(N)=O)C(=O)C2)C(=O)[C@@H](C)C1", "values": [{"measurement": "IC50", "setting": "L929", "result": 5.3, "unit": "µg/mL"}, {"measurement": "IC50", "setting": "[1]", "result": 21.6, "unit": "µM"}, {"measurement": "IC50", "setting": "K562", "result": 4.6, "unit": "µg/mL"}]}, {"smiles": "CCOC(=O)CN1C(=O)CC(C[C@@H](OC(=O)NC23C[C@H]4C[C@@H](C2)C[C@@H](C3)C4)[C@@H]2C[C@@H](C)C[C@H](C)C2=O)CC1=O", "values": [{"measurement": "IC50", "setting": "[1]", "result": "> 200", "unit": "µM"}]}]}
